Results from ChEMBL document CHEMBL3779764, “Identification and Structure-Activity Relationships of Diarylhydrazides as Novel Potent and Selective Human Enterovirus Inhibitors” (J Med Chem, 2016).

Experiments:
[1] = Cytotoxicity against african green monkey Vero cells assessed as reduction in cell viability after 24 to 36 hrs by MTS-based CPE reduction assay; details: chlorocebus sabaeus
How it was run: (§1)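 Noninfected Vero or RD cells exposed to serial compound dilutions under the CPE-assay conditions (37 °C, 24-36 h). Viability measured by MTS/PMS absorbance at 498 nm. CC50 is the concentration causing 50% death of noninfected cells.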

Enterovirus A71 [2] = test: Antiviral activity against Human enterovirus 71 infected in monkey African green Vero cells by MTS-based CPE reduction assay; type: functional, organism-based
How it was run: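 Vero cells (5 × 10^5) seeded, then given serial compound dilutions plus 100 TCID50 EV71. Incubated at 37 °C for 24-36 h until complete CPE in the virus-infected, compound-free control. Viability read by MTS/PMS at 498 nm. EC50 is the concentration inhibiting virus-induced CPE by 50%. At least three repeats.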

[3] = Selectivity index, ratio of CC50 for african green monkey Vero cells to EC50 for Enterovirus 71; type: toxicity, cell-based; details: read-out: Ratio CC50/EC50
How it was run: (§2)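 Selectivity index is CC50/EC50, both taken from MTS-based CPE reduction assays in the same cell line (Vero or RD).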

Enterovirus A71 [4] = test: Antiviral activity against Enterovirus 71 infected in human RD cells after 24 to 36 hrs by MTS-based CPE reduction assay; type: functional, organism-based
How it was run: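 RD cells given serial compound dilutions with EV71. Incubated at 37 °C for 24-36 h until full CPE in the virus control. Viability read by MTS/PMS at 498 nm. EC50 is the concentration giving 50% inhibition of virus-induced CPE. At least three independent experiments.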

RD = test: Cytotoxicity against human RD cells assessed as reduction in cell viability after 24 to 36 hrs by MTS-based CPE reduction assay; type: functional; how it was run: as §1
[5] = Selectivity index, ratio of CC50 for human RD cells to EC50 for Enterovirus 71; type: toxicity, cell-based; details: read-out: Ratio CC50/EC50; how it was run: as §2
Coxsackievirus B1 = test: Antiviral activity against Human coxsackievirus B1 infected in african green monkey Vero cells after 24 to 36 hrs by MTS-based CPE reduction assay; type: functional, organism-based; details: Enterovirus B
How it was run: (§3)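 Vero cells infected with the coxsackievirus B serotype in the presence of serial compound dilutions. CPE reduction read by MTS/PMS absorbance at 498 nm after 24-36 h at 37 °C. EC50 is the concentration giving 50% CPE inhibition. Mean ± standard deviation of at least three independent experiments.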

Coxsackievirus B2 = test: Antiviral activity against Human coxsackievirus B2 infected in african green monkey Vero cells after 24 to 36 hrs by MTS-based CPE reduction assay; type: functional, organism-based; details: Enterovirus B; how it was run: as §3
Coxsackievirus B3 = test: Antiviral activity against Human coxsackievirus B3 infected in african green monkey Vero cells after 24 to 36 hrs by MTS-based CPE reduction assay; type: functional, organism-based; details: Enterovirus B; how it was run: as §3
Coxsackievirus B4 = test: Antiviral activity against Human coxsackievirus B4 infected in african green monkey Vero cells by after 24 to 36 hrs MTS-based CPE reduction assay; type: functional, organism-based; details: Enterovirus B; how it was run: as §3
Coxsackievirus B5 = test: Antiviral activity against Human coxsackievirus B5 infected in african green monkey Vero cells after 24 to 36 hrs by MTS-based CPE reduction assay; type: functional, organism-based; details: Enterovirus B; how it was run: as §3
Coxsackievirus B6 = test: Antiviral activity against Human coxsackievirus B6 infected in african green monkey Vero cells after 24 to 36 hrs by MTS-based CPE reduction assay; type: functional, organism-based; details: Enterovirus B; how it was run: as §3
[6] = Enterovirus A, Vero, read-out: EC50
[7] = Enterovirus A, RD, read-out: EC50

Row | Structure (SMILES) | CC50 [1] [µM] | EC50 (Enterovirus A71 [2]; [6]) [µM] | selectivity ratio [3] | EC50 (Enterovirus A71 [4]; [7]) [µM] | CC50 (RD) [µM] | selectivity ratio [5] | also measured
1 | CCOc1ccc(C(=O)NNc2c(Cl)cccc2Cl)cc1 | > 246 | 0.33 | > 746 | 0.37 | > 246 | > 665 | 
2 | O=C(NNc1c(Cl)cccc1Cl)c1ccc(Br)cc1 |  |  |  |  |  |  | EC50 (Enterovirus A71 [2]; vero): Not Active; EC50 (Enterovirus A71 [4]; rd): Not Active
3 | O=C(NNc1c(Cl)cccc1Cl)c1ccc([N+](=O)[O-])cc1 |  |  |  |  |  |  | EC50 (Enterovirus A71 [2]; vero): Not Active; EC50 (Enterovirus A71 [4]; rd): Not Active
4 | Cc1cccc(Cl)c1NNC(=O)c1ccc(N(C)C)cc1 | 92.8 | 0.28 | 332 | 0.16 | 106 | 682 | 
5 | CC(C)(C)c1ccc(C(=O)NNc2c(F)cccc2F)cc1 | 150 | 2.19 | 68.4 | 4.27 | 184 | 43 | 
6 | CCc1ccc(C(=O)NNc2c(Cl)cccc2Cl)cc1 | > 259 | 0.94 | > 275 | 1.68 | > 259 | > 154 | 
7 | Cc1ccc(C(=O)NNc2c(Br)cccc2Br)cc1 | 146 | 10.8 | 13.5 | 24.7 | 163 | 6.6 | 
8 | CCCc1ccc(C(=O)NNc2c(C)cccc2Cl)cc1 | 80.2 | 0.92 | 87.2 | 2.16 | 113 | 52.4 | 
9 | Cc1cccc(C)c1NNC(=O)c1ccc(C(C)(C)C)cc1 | 166 | 0.17 | 978 | 0.42 | 188 | 454 | EC50 (Coxsackievirus B1): 0.0016 µM; EC50 (Coxsackievirus B2): 0.0016 µM; EC50 (Coxsackievirus B3): 0.09 µM; EC50 (Coxsackievirus B4): 5.62 µM; EC50 (Coxsackievirus B5): 3.19 µM; EC50 (Coxsackievirus B6): 0.56 µM
10 | CSc1ccc(C(=O)NNc2c(C)cccc2Cl)cc1 | 107 | 6.13 | 17.4 | 15.4 | 134 | 8.7 | 
11 | Cc1cccc(C)c1NNC(=O)c1ccc(N(C)C)cc1 | > 282 | 0.29 | > 974 | 0.69 | > 282 | > 411 | 
12 | O=C(NNc1c(Cl)cccc1Cl)c1ccc(F)cc1 |  |  |  |  |  |  | EC50 (Enterovirus A71 [2]; vero): Not Active; EC50 (Enterovirus A71 [4]; rd): Not Active
13 | Cc1cccc(Cl)c1NNC(=O)c1ccc(C(C)(C)C)cc1 | 49.2 | 0.79 | 62.3 | 0.97 | 63.2 | 65.1 | 
14 | O=C(NNc1c(Br)cccc1Br)c1ccccc1 | > 216 | 0.86 | > 251 | 2.43 | > 216 | > 89.1 | 
15 | COc1ccc(C(=O)NNc2c(Cl)cccc2Cl)cc1 | > 257 | 0.68 | > 378 | 1.36 | > 257 | > 189 | 
16 | CCc1ccc(C(=O)NNc2c(C)cccc2C)cc1 | 135 | 1.57 | 86.2 | 2.75 | 164 | 59.7 | 
17 | Cc1ccc(C(=O)NNc2c(C)cccc2C)cc1 | > 315 | 5.31 | > 59.2 | 13.6 | > 315 | > 23.2 | 
18 | O=C(NNc1c(Cl)cccc1Cl)c1cccc(Cl)c1 |  |  |  |  |  |  | EC50 (Enterovirus A71 [2]; vero): Not Active; EC50 (Enterovirus A71 [4]; rd): Not Active
19 | CCOc1ccc(C(=O)NNc2c(Cl)cc(Cl)cc2Cl)cc1 |  | > 100 |  | > 100 |  |  | 
20 | O=C(NNc1c(Cl)cccc1Cl)c1ccc(Cl)cc1 |  | > 100 |  | > 100 |  |  | 
21 | CCCc1ccc(C(=O)NNc2c(F)cccc2F)cc1 | > 276 | 27.4 | > 10.1 | 51.4 | > 276 | > 5.4 | 
22 | O=C(NNc1c(Cl)cccc1Cl)c1cccs1 |  | > 100 |  | > 100 |  |  | 
23 | COc1ccc(C(=O)NNc2c(C)cccc2Cl)cc1 | > 275 | 5.74 | > 47.9 | 15.4 | > 275 | > 17.9 | 
24 | CCOc1ccc(C(=O)NNc2c(Br)cccc2Br)cc1 | > 193 | 0.37 | > 522 | 0.53 | > 193 | > 362 | 

Row | Structure (SMILES) | CC50 [1] [µM] | EC50 (Enterovirus A71 [2]; [6]) [µM] | selectivity ratio [3] | EC50 (Enterovirus A71 [4]; [7]) [µM] | CC50 (RD) [µM] | selectivity ratio [5] | also measured
25 | N#Cc1ccc(C(=O)NNc2c(Cl)cccc2Cl)cc1 |  |  |  |  |  |  | EC50 (Enterovirus A71 [2]; vero): Not Active; EC50 (Enterovirus A71 [4]; rd): Not Active
26 | O=C(NNc1c(Cl)cccc1Cl)c1ccccn1 |  | > 100 |  | > 100 |  |  | 
27 | COc1ccccc1C(=O)NNc1c(Br)cccc1Br | 109 | 54.2 | 2 | > 100 |  |  | 
28 | COc1ccccc1C(=O)NNc1c(Cl)cccc1Cl |  | > 100 |  | > 100 |  |  | 
29 | CCc1ccc(C(=O)NNc2c(C)cccc2Cl)cc1 | 81.7 | 6.37 | 12.8 | 10.5 | 105 | 10 | 
30 | Cc1ccc(C(=O)NNc2c(Cl)cccc2Cl)cc1 | > 271 | 1.28 | > 212 | 0.96 | > 271 | > 281 | 
31 | CCc1ccc(C(=O)NNc2c(Br)cccc2Br)cc1 | > 201 | 0.93 | > 216 | 1.58 | > 201 | > 127 | 
32 | CC(C)(C)c1ccc(C(=O)NNc2c(Cl)cccc2Cl)cc1 | 30.8 | 0.47 | 65.6 | 0.85 | 36.7 | 43.2 | 
33 | COc1cccc(OC)c1NNC(=O)c1ccc(C(C)(C)C)cc1 | > 244 | 10.4 | > 23.4 | 27.4 | > 244 | > 8.9 | 
34 | CN(C)c1ccc(C(=O)NNc2c(F)cccc2F)cc1 | > 275 | 17.9 | > 15.3 | 23.5 | > 275 | > 11.7 | 
35 | CCc1cccc(CC)c1NNC(=O)c1ccc(C(C)(C)C)cc1 |  | > 100 |  | > 100 |  |  | 
36 | COc1ccc(C(=O)NNc2c(F)cccc2F)cc1 | > 288 | 74 | > 3.9 | > 100 |  |  | 
37 | CCCc1ccc(C(=O)NNc2c(C)cccc2C)cc1 | > 283 | 0.95 | > 298 | 2.64 | > 283 | > 107 | 
38 | CCOc1ccc(C(=O)NNc2c(C)cccc2Cl)cc1 | > 262 | 0.39 | > 673 | 0.82 | > 262 | > 319 | 
39 | COc1ccc(C(=O)NNc2c(Br)cccc2Br)cc1 | > 200 | 3.32 | > 60.2 | 2.63 | > 200 | > 76.1 | 
40 | Cc1ccc(C(=O)NNc2c(C)cccc2Cl)cc1 | > 291 | 13 | > 22.5 | 26.9 | > 291 | > 10.8 | 
41 | CC(C)c1cccc(C(C)C)c1NNC(=O)c1ccc(C(C)(C)C)cc1 |  | > 100 |  | > 100 |  |  | 
42 | COc1ccc(C(=O)NNc2c(C)cccc2C)cc1 | > 296 | 12.3 | > 24 | 29 | > 296 | > 10.2 | 
43 | CCCc1ccc(C(=O)NNc2c(Br)cccc2Br)cc1 | > 194 | 3.54 | > 54.8 | 4.62 | > 194 | > 42 | 
44 | CCOc1ccc(NNC(=O)c2c(Cl)cccc2Cl)cc1 |  | > 100 |  | > 100 |  |  | 
45 | CCCc1ccc(C(=O)NNc2c(Cl)cccc2Cl)cc1 | > 248 | 0.42 | > 589 | 0.44 | > 248 | > 562 | 
46 | O=C(NNc1c(Cl)cccc1Cl)c1ccccc1 |  | > 100 |  | > 100 |  |  | 
47 | CCOc1ccc(C(=O)NNc2c(F)cccc2F)cc1 | > 274 | 66.7 | > 4.1 | > 100 |  |  | 
